pKi: −log10 of the molar value.
Legend:
[1] = biological target: T1, 5-hydroxytryptamine receptor 1A (Rattus norvegicus, UniProt P19327); assay: Ability to displace [3H]8-OH-DPAT from 5-hydroxytryptamine 1A receptor
T1 sequence (P19327 whole entry): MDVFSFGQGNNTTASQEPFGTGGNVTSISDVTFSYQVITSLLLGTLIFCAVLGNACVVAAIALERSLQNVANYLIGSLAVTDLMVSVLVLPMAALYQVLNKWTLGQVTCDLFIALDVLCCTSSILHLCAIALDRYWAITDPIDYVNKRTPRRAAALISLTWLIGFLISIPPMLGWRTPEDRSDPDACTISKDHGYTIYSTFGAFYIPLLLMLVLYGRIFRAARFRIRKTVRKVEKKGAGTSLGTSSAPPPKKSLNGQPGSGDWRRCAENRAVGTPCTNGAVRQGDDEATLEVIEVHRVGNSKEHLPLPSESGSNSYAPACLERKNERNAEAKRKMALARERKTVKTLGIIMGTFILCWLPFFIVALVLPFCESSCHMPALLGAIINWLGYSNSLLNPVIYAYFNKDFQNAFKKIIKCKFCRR
Outline: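 Rat hippocampal membranes, [3H]8-OH-DPAT radioligand. Ki from at least three competition experiments, each with 10–14 drug concentrations run in triplicate. Ki calculated with the Cheng–Prusoff equation.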

Rattus norvegicus [2] = species on record: Rattus norvegicus; assay: Effect on 8-OH-DAPT- induced behavioral syndrome(FT: forepaw treading) by the compound in reserpine pretreated rats at a dose of 2.; type: functional
Rattus norvegicus [3] = species on record: Rattus norvegicus; assay: Effect on 8-OH-DAPT- induced behavioral syndrome(FBP: flat body posture) by the compound in reserpine pretreated rats at a dose of 2.; type: functional
Rattus norvegicus [4] = species on record: Rattus norvegicus; assay: Dose Inducing behavioral syndrome(FT: forepaw treading) by the compound in reserpine pretreated rats.; type: functional
Outline: (§1)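 Male Wistar rats (260–300 g), groups of 6, given reserpine 1 mg/kg sc 18 h before test. Compounds given ip as 1% Tween 80 suspension. FBP and FT rated 0–3 in 45-s sessions every 3 min, starting 3 min after dosing. Score summed over 5 periods (max 15 per symptom). Mean ± SEM; Newman–Keuls test.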

Rattus norvegicus [5] = species on record: Rattus norvegicus; assay: Induction of behavioral syndrome(FT: forepaw treading) by the compound in reserpine pretreated rats at a dose of 4.; type: functional
Outline: (§2)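 Male Wistar rats (260–300 g) were given reserpine 1 mg/kg sc in saline 18 h before testing. Test compound was then given alone ip as a 1% Tween 80 suspension (2 mL/kg). FBP and FT were each scored 0–3 and summed (maximum 15). n=6 per group; mean ± SEM; Newman–Keuls test.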

Rattus norvegicus [6] = species on record: Rattus norvegicus; assay: Effect on 8-OH-DAPT- induced behavioral syndrome(FBP: flat body posture) by the compound in reserpine pretreated rats at a dose of 4.; type: functional
Outline: (§3)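 Reserpinized male Wistar rats (reserpine 1 mg/kg sc, 18 h before), groups of 6. Compound given ip in 1% Tween 80 60 min before 8-OH-DPAT 5 mg/kg sc. FBP/FT rated 0–3 at 3, 6, 9, 12 and 15 min after agonist, summed (max 15). Mean ± SEM; Newman–Keuls test; ED50 with range.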

Rattus norvegicus [7] = assay: Induction of LLR(lower lip retraction) by the compound in rats at a dose of 4 mg/kg; type: functional
Outline: (§4)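 Male Wistar rats, groups of 6, given compound alone ip as 1% Tween 80 suspension. Lower incisor visibility scored 0/0.5/1 at 15, 30 and 45 min after dosing, summed (max 3 per rat). Mean ± SEM versus vehicle, Newman–Keuls test; ED50 with range.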

Rattus norvegicus [8] = species on record: Rattus norvegicus; assay: Induction of behavioral syndrome(FBP: flat body posture) by the compound in reserpine pretreated rats at a dose of 4.; type: functional; outline: as §2
Rattus norvegicus [9] = species on record: Rattus norvegicus; assay: Induction of behavioral syndrome(FBP: flat body posture) by the compound in reserpine pretreated rats at a dose of 2.; type: functional; outline: as §1
Rattus norvegicus [10] = assay: Induction of LLR(lower lip retraction) by the compound in rats at a dose of 8 mg/kg; type: functional; outline: as §4
Rattus norvegicus [11] = species on record: Rattus norvegicus; assay: Effect on 8-OH-DAPT- induced behavioral syndrome(FT: forepaw treading) by the compound in reserpine pretreated rats at a dose of 4.; type: functional; outline: as §3
Rattus norvegicus [12] = species on record: Rattus norvegicus; assay: Dose inhibiting 8-OH-DPAT-induced behavioral syndrome(FBP: flat body posture) by the compound in reserpine pretreated rats.
Rattus norvegicus [13] = species on record: Rattus norvegicus; assay: Induction of behavioral syndrome(FT: forepaw treading) by the compound in reserpine pretreated rats at a dose of 8.; type: functional; outline: as §2
Rattus norvegicus [14] = assay: Induction of LLR(lower lip retraction) by the compound in rats at a dose of 16 mg/kg; type: functional; outline: as §4
Rattus norvegicus [15] = assay: Effect on 8-OH-DPAT-Induced LLR(lower lip retraction) in rats at a dose of 4 mg/kg; type: functional
Outline: (§5)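 Male Wistar rats, groups of 6. Compound given ip in 1% Tween 80 45 min before 8-OH-DPAT 1 mg/kg sc. Lower incisor visibility scored 0/0.5/1 at 15, 30 and 45 min after agonist, summed (max 3). Mean ± SEM; Newman–Keuls test; ED50 with range.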

Rattus norvegicus [16] = species on record: Rattus norvegicus; assay: Effect on 8-OH-DAPT- induced behavioral syndrome(FBP: flat body posture) by the compound in reserpine pretreated rats at a dose of 8.; type: functional; outline: as §3
Rattus norvegicus [17] = species on record: Rattus norvegicus; assay: Induction of behavioral syndrome(FBP: flat body posture) by the compound in reserpine pretreated rats at a dose of 8.; type: functional; outline: as §2
Rattus norvegicus [18] = species on record: Rattus norvegicus; assay: Effective dose of the required to inhibit symptoms produced by 8-OH-DPAT; type: functional; outline: as §3
Rattus norvegicus [19] = species on record: Rattus norvegicus; assay: Effect on 8-OH-DAPT- induced behavioral syndrome(FT: forepaw treading) by the compound in reserpine pretreated rats at a dose of 8.; type: functional; outline: as §3
Rattus norvegicus [20] = assay: Effect on 8-OH-DPAT-Induced LLR(lower lip retraction) in rats at a dose of 8 mg/kg; type: functional; outline: as §5
Rattus norvegicus [21] = species on record: Rattus norvegicus; assay: Induction of behavioral syndrome(FT: forepaw treading) by the compound in reserpine pretreated rats at a dose of 2.; type: functional
Rattus norvegicus [22] = assay: Effect on 8-OH-DPAT-Induced LLR(lower lip retraction) in rats at a dose of 16 mg/kg; type: functional; outline: as §5
Rattus norvegicus [23] = species on record: Rattus norvegicus; assay: Dose Inducing behavioral syndrome(FBP: flat body posture) by the compound in reserpine pretreated rats.; type: functional; outline: as §1

Row | Structure (SMILES) | pKi [1] | FT mean score (Rattus norvegicus [2]) | FBP mean score (Rattus norvegicus [3]) | ED50 (Rattus norvegicus [4]) [mg/kg] | FT mean score (Rattus norvegicus [5]) | FBP mean score (Rattus norvegicus [6]) | LLR score (Rattus norvegicus [7]) | FBP mean score (Rattus norvegicus [8]) | FBP mean score (Rattus norvegicus [9]) | LLR score (Rattus norvegicus [10]) | FT mean score (Rattus norvegicus [11]) | FT mean score (Rattus norvegicus [13]) | LLR score (Rattus norvegicus [14]) | LLR score (Rattus norvegicus [15]) | FBP mean score (Rattus norvegicus [16]) | FBP mean score (Rattus norvegicus [17]) | ED50 (Rattus norvegicus [18]) [mg/kg] | FT mean score (Rattus norvegicus [19]) | LLR score (Rattus norvegicus [20]) | FT mean score (Rattus norvegicus [21]) | also measured
1 | O=C1c2ccccc2C(=O)N1CCCCN1CCc2ccccc2C1 | 6.45 | – | – | – | – | – | – | – | – | – | – | – | – | – | – | – | – | – | – | – | –
2 | O=C1[C@H]2CCCC[C@H]2C(=O)N1C1CCC(N2CCc3ccccc3C2)CC1 (stereo partly specified) | 5.80 | – | – | – | – | – | – | – | – | – | – | – | – | – | – | – | – | – | – | – | –
3 | COc1ccccc1N1CCN(CCCCN2C(=O)[C@H]3CCCC[C@H]3C2=O)CC1 | 8.40 | 3.8 | 8.3 | 2.6 | 0.2 | 6.7 | 0.5 | 0.2 | 0.1 | 0.5 | 3.5 | 0.2 | 0.8 | 1.7 | 5.5 | 0.2 | 7.5 | 0.5 | 1.3 | 0.2 | ED50 (Rattus norvegicus [12]): 3.2 mg/kg; LLR score (Rattus norvegicus [22]): 0.7
4 | COc1ccccc1N1CCN(C2CCC(N3C(=O)c4ccccc4C3=O)CC2)CC1 (stereo unspecified) | 8.10 | 6.2 | 9.8 | 2.3 | 0.2 | 8.8 | 1.3 | 0.2 | 0.1 | 1 | 4.2 | 0.2 | 1.2 | 2 | 5.6 | 0.2 | 7.5 | 1 | 1.5 | 0.1 | ED50 (Rattus norvegicus [23]): 6.3; LLR score (Rattus norvegicus [22]): 0.6

From ChEMBL document CHEMBL1132488, “On the bioactive conformation of NAN-190 (1) and MP3022 (2), 5-HT(1A) receptor antagonists” (J Med Chem, 1999)
